In brackets after ≈: the same amount, converted by molar mass.
How the values were obtained:
[1] = Equilibrium solubility of compound in PBS by HPLC analysis; type: physicochemical
[2] = target: Serine/threonine-protein kinase PIM (Homo sapiens, UniProt P11309+Q9P1W9+Q86V86); assay: Inhibition of Pim1/2 in human KMS-12-BM cells assessed as phosphorylation of full-length BAD protein at Ser-112 incubated for 110 mins by flow cytometric analysis in presence of 20% FBS; type: cell-based
Procedure, shortened: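 Cell assay in KMS-12-BM, a multiple myeloma line with relatively high endogenous Pim-1/2. Pim-dependent phosphorylation of full-length endogenous BAD at Ser-112 measured.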

[3] = target: Serine/threonine-protein kinase pim-2 (Homo sapiens, UniProt Q9P1W9); assay: Inhibition of human full-length Pim2 expressed in Escherichia coli assessed as phosphorylation of biotinylated BAD peptide at Ser 112 preincubated for 30 mins followed by substrate addition measured after 1 hr by HTRF assay
Sequence of Serine/threonine-protein kinase pim-2 (Q9P1W9 whole entry): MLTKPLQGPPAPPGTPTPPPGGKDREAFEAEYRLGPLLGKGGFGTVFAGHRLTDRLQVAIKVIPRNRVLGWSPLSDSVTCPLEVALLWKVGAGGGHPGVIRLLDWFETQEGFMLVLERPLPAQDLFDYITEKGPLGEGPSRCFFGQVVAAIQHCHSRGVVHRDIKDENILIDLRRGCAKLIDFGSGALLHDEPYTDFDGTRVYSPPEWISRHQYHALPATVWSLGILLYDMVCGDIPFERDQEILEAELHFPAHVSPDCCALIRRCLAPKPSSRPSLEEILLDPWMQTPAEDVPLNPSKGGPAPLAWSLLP
Procedure, shortened: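 Cell-free kinase assay using recombinant Pim-1 or Pim-2. Read-out is phosphorylation of a short BAD peptide sequence spanning Ser-112.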

[4] = target: Serine/threonine-protein kinase pim-1 (Homo sapiens, UniProt P11309); assay: Inhibition of human full-length Pim1 expressed in Escherichia coli assessed as phosphorylation of biotinylated BAD peptide at Ser-112 preincubated for 30 mins followed by substrate addition measured after 1 hr by HTRF assay
Sequence of Serine/threonine-protein kinase pim-1 (P11309 whole entry): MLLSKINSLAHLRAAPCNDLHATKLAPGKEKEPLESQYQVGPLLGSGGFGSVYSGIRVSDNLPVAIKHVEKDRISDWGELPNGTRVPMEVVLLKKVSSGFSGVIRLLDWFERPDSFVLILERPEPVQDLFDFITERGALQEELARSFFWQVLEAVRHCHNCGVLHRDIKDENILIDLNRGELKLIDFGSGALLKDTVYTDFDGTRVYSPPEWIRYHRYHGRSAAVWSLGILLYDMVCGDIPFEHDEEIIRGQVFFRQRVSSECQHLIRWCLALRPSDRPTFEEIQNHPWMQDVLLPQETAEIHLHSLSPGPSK

[5] = Drug metabolism in human liver microsomes assessed as compound turnover at 1 uM incubated for 30 mins; type: ADME; conditions: read-out: Drug metabolism
[6] = Apparent permeability in pig LLC-PK1 cells at 5 uM; type: ADME, cell-based, Sus scrofa
[7] = Clearance in Sprague-Dawley rat at 2 mg/kg, iv; type: ADME, organism-based; conditions: in vivo
Procedure, shortened: (§1)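 Pharmacokinetics in male Sprague–Dawley rats. Clearance also expressed as a percentage of liver blood flow. Oral bioavailability determined.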

[8] = Drug metabolism in rat liver microsomes assessed as compound turnover at 1 uM incubated for 30 mins; type: ADME; conditions: read-out: Drug metabolism
[9] = Oral bioavailability in Sprague-Dawley rat at 5 mg/kg; type: ADME, organism-based; conditions: in vivo; procedure, shortened: as §1
[10] = Volume of distribution at steady state in Sprague-Dawley rat at 2 mg/kg, iv; type: ADME, organism-based; conditions: in vivo, read-out: Vdss; procedure, shortened: as §1
[11] = Protein binding in rat assessed as as fraction unbound at 5 uM by rapid equilibrium dialysis method; type: ADME; conditions: plasma
[12] = Half life in Sprague-Dawley rat at 2 mg/kg, iv; type: ADME, organism-based; conditions: in vivo; procedure, shortened: as §1
[13] = Volume of distribution at steady state in Sprague-Dawley rat at 1 mg/kg, iv; type: ADME, organism-based; conditions: in vivo, read-out: Vdss; procedure, shortened: as §1
[14] = Half life in Sprague-Dawley rat at 1 mg/kg, iv; type: ADME, organism-based; conditions: in vivo; procedure, shortened: as §1
[15] = Clearance in Sprague-Dawley rat at 1 mg/kg, iv; type: ADME, organism-based; conditions: in vivo; procedure, shortened: as §1

| SMILES | solubility thermodynamic [1] [µM] | IC50 [2] [pM] | IC50 [3] [pM] | IC50 [4] [pM] | also measured |
| --- | --- | --- | --- | --- | --- |
| Cc1nc2cccc3c2nc1NC[C@@H](C)CC[C@H]1CNC(=O)c2cc-3[nH]c21 | < 5 | 37000 | 300 | 300 | – |
| Cc1nc2cccc3c2nc1N[C@@H](C)CCC[C@H]1CNC(=O)c2cc-3[nH]c21 | < 5 | 40000 | 400 | 1000 | – |
| CCCNc1nc2c(-c3cc4c([nH]3)CCNC4=O)cccc2nc1C | – | – | 2000 | – | – |
| Cc1nc2cccc3c2nc1N[C@H](C)CCC[C@H]1CNC(=O)c2cc-3[nH]c21 | < 5 | 37000 | 200 | 100 | – |
| Cc1nc2cccc3c2nc1NC/C=C\C[C@@H]1CNC(=O)c2cc-3[nH]c21 | – | 370000 | 1000 | 2000 | – |
| C/C1=C/C[C@H]2CNC(=O)c3cc([nH]c32)-c2cccc3nc(C)c(nc23)NC1 | 23 (≈ 8.27 µg/mL) | 14000 | 200 | 400 | metabolised at 0.5 h, 1 µM [5]: 17%; Papp at 5 µM [6]: 40 ×10⁻⁶ cm/s; clearance [7]: 15.8 mL/min/kg; metabolised at 0.5 h, 1 µM [8]: 42%; bioavailability [9]: 17%; Vd [10]: 1.8 L/kg; fraction unbound at 5 µM [11]: 0.016; half-life [12]: 6.1 h |
| Cc1nc2cccc3c2nc1NCCCC[C@@H]1CNC(=O)c2cc-3[nH]c21 | – | 100000 | 200 | 400 | – |
| Cc1nc2cccc3c2nc1NC/C=C/C[C@H]1CNC(=O)c2cc-3[nH]c21 | < 5 | 106000 | 500 | 1000 | – |
| Cc1nc2cccc3c2nc1NCCCC[C@H]1CNC(=O)c2cc-3[nH]c21 | 7 (≈ 2.43 µg/mL) | 20000 | 50 | 70 | – |
| Cc1nc2cccc3c2nc1NC/C=C\C[C@H]1CNC(=O)c2cc-3[nH]c21 | < 5 | 21000 | 70 | 60 | – |
| Cc1nc2cccc(-c3cc4c([nH]3)CCNC4=O)c2nc1Nc1ccccc1 | – | 184000 | 2000 | 3000 | – |
| Cc1nc2cccc3c2nc1N[C@@H](C)/C=C/C[C@H]1CNC(=O)c2cc-3[nH]c21 | < 5 | 26000 | 300 | 600 | – |
| C/C1=C\C[C@H]2CNC(=O)c3cc([nH]c32)-c2cccc3nc(C)c(nc23)NC1 | 27 (≈ 9.7 µg/mL) | 16000 | 80 | 100 | metabolised at 0.5 h, 1 µM [5]: 45%; Papp at 5 µM [6]: 33 ×10⁻⁶ cm/s; Vd [13]: 3.1 L/kg; metabolised at 0.5 h, 1 µM [8]: 45%; bioavailability [9]: 35%; fraction unbound at 5 µM [11]: 0.0071; half-life [14]: 2.8 h; clearance [15]: 40 mL/min/kg |
| Cc1nc2cccc3c2nc1NC[C@H](C)CC[C@H]1CNC(=O)c2cc-3[nH]c21 | < 5 | 25000 | 400 | 500 | – |
| CCCCNc1nc2c(-c3cc4c([nH]3)CCNC4=O)cccc2nc1C | – | – | 2000 | 3000 | – |
| Cc1nc2cccc3c2nc1NC/C=C/C[C@@H]1CNC(=O)c2cc-3[nH]c21 | – | 880000 | 1000 | 1000 | – |
| Cc1nc2cccc3c2nc1N[C@H](C)/C=C/C[C@H]1CNC(=O)c2cc-3[nH]c21 | < 5 | 20000 | 50 | 300 | – |
